Test results: ChEMBL document CHEMBL1125825, “Hydrophobicity parameters for platinum complexes” (J Med Chem, 1991)

Key:
[1] = Partition coefficient (logP); type: physicochemical; conditions: octanol/water
In short: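 Octanol/water shake-flask partitioning used equal phase volumes shaken at 300 agitations/min at 37 °C. Phases were separated at various times, and Pt in each phase was measured by graphite-furnace atomic absorption. P is the octanol Pt concentration divided by the aqueous Pt concentration, reported as log P, with the mean ± range of 6-10 independent experiments.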

[2] = tested on: P388; assay: Optimal dose evaluated for antitumor activity against P388 murine leukemia cells in female DBA/2 mice.; type: functional, cell-based; conditions: Mus musculus
In short: (§1)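 P388 murine leukemia model in female DBA/2 mice given 10^6 cells on day 0. A single treatment was given on day 1 with the platinum complex freshly dissolved in 0.4% Klucel. T/C is the median survival time of treated mice relative to untreated controls.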

[3] = species on record: Mus musculus; assay: Median survival time of treated mice with respect to untreated controls.; type: functional, organism-based; in short: as §1

| Substance | logP [1] | Optimal dose [2] [µmol/kg] | T/C [3] [%] |
| --- | --- | --- | --- |
| CISPLATIN [listing 1 of 2 here] | -2.19 | – | – |
| CISPLATIN [listing 2 of 2 here] | – | 27 | 200 |
| cis-di-amonium, di-nitarte platinum (II) [listing 1 of 2 here] | -3.36 | – | – |
| cis-di-amonium, di-nitarte platinum (II) [listing 2 of 2 here] | – | 3.5 | 123 |
| cis-di-cyclobutyleamino,di-chloro platinum (II) [listing 1 of 2 here] | 0.36 | – | – |
| cis-di-cyclobutyleamino,di-chloro platinum (II) [listing 2 of 2 here] | – | 147 | 199 |
| cis-di-cycloheptylamino,di-nitrate platinum (II) [listing 1 of 2 here] | -0.35 | – | – |
| cis-di-cycloheptylamino,di-nitrate platinum (II) [listing 2 of 2 here] | – | 92 | 133 |
| cis-di-cyclohexylamino,di-nitrate platinum (II) [listing 1 of 2 here] | -0.91 | – | – |
| cis-di-cyclohexylamino,di-nitrate platinum (II) [listing 2 of 2 here] | – | 97 | 173 |
| cis-di-cyclopentylamino, dichloro platinum (II) [listing 1 of 2 here] | 0.81 | – | – |
| cis-di-cyclopentylamino, dichloro platinum (II) [listing 2 of 2 here] | – | 572 | 172 |
| cis-di-cyclopentyleamino,di-nitrate platinum (II) [listing 1 of 2 here] | -1.14 | – | – |
| cis-di-cyclopentyleamino,di-nitrate platinum (II) [listing 2 of 2 here] | – | 51 | 193 |
| cis-di-isopropyleamino,dichloro platinum (II) | -0.32 | – | – |
| cis-di-methylamino, di-nitrate platinum (II) [listing 1 of 2 here] | -3.28 | – | – |
| cis-di-methylamino, di-nitrate platinum (II) [listing 2 of 2 here] | – | 26 | 161 |
| cis-di-methylamino,di-chloro platinum (II) [listing 1 of 2 here] | -1.68 | – | – |
| cis-di-methylamino,di-chloro platinum (II) [listing 2 of 2 here] | – | 76 | 175 |
| cis-di-pyridinium (4-acetyle),di-nitrate platinum (II) | -1.41 | – | – |
| cis-di-pyridinium (4-chloro),di-nitrate platinum (II) [listing 1 of 2 here] | -1.06 | – | – |
| cis-di-pyridinium (4-chloro),di-nitrate platinum (II) [listing 2 of 2 here] | – | 183 | 130 |
| cis-di-pyridinium (4-diaminomethane),di-nitrate platinum (II) [listing 1 of 2 here] | -0.83 | – | – |
| cis-di-pyridinium (4-diaminomethane),di-nitrate platinum (II) [listing 2 of 2 here] | – | 495 | 110 |
| cis-di-pyridinium (4-methanol),di-nitrate platinum (II) | -2.13 | – | – |
| cis-di-pyridinium,dinitrate platinum (II) [listing 1 of 2 here] | -1.59 | – | – |
| cis-di-pyridinium,dinitrate platinum (II) [listing 2 of 2 here] | – | 105 | 125 |
